Test results taken from ChEMBL document CHEMBL4270630.

Experiments:
[1] = Cytotoxicity against MDCK cells assessed as alteration in cell morphology after 3 days by microscopic method; assay type: cell-based, Canis lupus familiaris; settings: dog
Method in brief: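 Mock-infected MDCK cells were treated with compounds in parallel with the antiviral assay, 3 days at 35 °C. MCC is the concentration causing minimal change in cell morphology by microscopy. CC50 is the 50% cytotoxic concentration by MTS formazan viability assay.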

Influenza B virus [2] = assay: Antiviral activity against Influenza B virus B/Ned/537/05 infected in MDCK cells after 3 days by MTS assay; assay type: functional, organism-based; settings: B/Ned/537/05, MDCK, 72 h
Method in brief: (§1)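 Semi-confluent MDCK cells were infected at an MOI of 0.0004 PFU/cell in Ultra-MDCK infection medium with 2 μg/mL TPCK-trypsin, together with compounds. After 3 days at 35 °C, CPE was scored by microscopy and confirmed by MTS formazan viability. Values are means of two to five independent tests.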

MDCK = assay: Cytotoxicity against MDCK cells assessed as reduction in cell viability after 3 days by MTS assay; assay type: cell-based, Canis lupus familiaris; settings: dog, mdck, 72 h
Influenza A virus [3] = assay: Antiviral activity against Influenza A virus A/Virginia/ATCC3/2009(H1N1pdm) infected in MDCK cells after 3 days by MTS assay; assay type: functional, organism-based, Influenza A virus (A/Virginia/03/2009(H1N1)); settings: 72 h
Method in brief: as §1, with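 “viability. EC50 is the concentration giving 50% inhibition of virus-induced CPE.” for “viability.”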

Influenza A virus [4] = assay: Antiviral activity against Influenza A virus A/PR/8/34(H1N1) infected in MDCK cells assessed as reduction in virus-induced cytopathic effect after 3 days by microscopic method; assay type: functional, organism-based, A/Puerto Rico/8/1934(H1N1)
Method in brief: as §1, with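 “viability. EC50 is the concentration giving 50% inhibition of virus-induced CPE.” for “viability.”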

Influenza B virus [5] = assay: Antiviral activity against Influenza B virus B/Ned/537/05 infected in MDCK cells assessed as reduction in virus-induced cytopathic effect after 3 days by microscopic method; assay type: functional, organism-based; settings: B/Ned/537/05, MDCK, 72 h; method in brief: as §1
Influenza A virus [6] = assay: Antiviral activity against Influenza A virus A/PR/8/34(H1N1) infected in MDCK cells after 3 days by MTS assay; assay type: functional, organism-based, A/Puerto Rico/8/1934(H1N1)
Method in brief: as §1, with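 “viability. EC50 is the concentration giving 50% inhibition of virus-induced CPE.” for “viability.”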

H3N2 subtype [7] = assay: Antiviral activity against Influenza A virus A/HK/7/87(H3N2) infected in MDCK cells assessed as reduction in virus-induced cytopathic effect after 3 days by microscopic method; assay type: functional, organism-based; settings: A/Hong Kong/7/1987(H3N2), 72 h
Method in brief: as §1, with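 “viability. EC50 is the concentration giving 50% inhibition of virus-induced CPE.” for “viability.”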

Influenza A virus [8] = assay: Antiviral activity against Influenza A virus A/Virginia/ATCC3/2009(H1N1pdm) infected in MDCK cells assessed as reduction in virus-induced cytopathic effect after 3 days by microscopic method; assay type: functional, organism-based, Influenza A virus (A/Virginia/03/2009(H1N1)); settings: 72 h
Method in brief: as §1, with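 “viability. EC50 is the concentration giving 50% inhibition of virus-induced CPE.” for “viability.”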

H3N2 subtype [9] = assay: Antiviral activity against Influenza A virus A/HK/7/87(H3N2) infected in MDCK cells after 3 days by MTS assay; assay type: functional, organism-based; settings: A/Hong Kong/7/1987(H3N2), 72 h
Method in brief: as §1, with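 “viability. EC50 is the concentration giving 50% inhibition of virus-induced CPE.” for “viability.”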

Influenza B virus [10] = assay: Antiviral activity against Influenza B virus B/HK/05/72 infected in MDCK cells after 3 days by MTS assay; assay type: functional, organism-based; settings: B/Hong Kong/05/1972, MDCK, 72 h
Method in brief: as §1, with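 “viability. EC50 is the concentration giving 50% inhibition of virus-induced CPE.” for “viability.”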

Influenza B virus [11] = assay: Antiviral activity against Influenza B virus B/HK/05/72 infected in MDCK cells assessed as reduction in virus-induced cytopathic effect after 3 days by microscopic method; assay type: functional, organism-based; settings: B/Hong Kong/05/1972, MDCK, 72 h
Method in brief: as §1, with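 “viability. EC50 is the concentration giving 50% inhibition of virus-induced CPE.” for “viability.”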

[12] = Influenza A virus, A/Puerto Rico/8/1934(H1N1), MDCK, 72 h

| SMILES | MCC at 72 h [1] [µM] | EC50 (Influenza B virus [2]) [µM] | CC50 (MDCK) [µM] | EC50 (Influenza A virus [3]) [µM] | EC50 (Influenza A virus [4]; [12]) [µM] | EC50 (Influenza B virus [5]) [µM] | EC50 (Influenza A virus [6]; [12]) [µM] | EC50 (H3N2 subtype [7]) [µM] | EC50 (Influenza A virus [8]) [µM] | EC50 (H3N2 subtype [9]) [µM] | EC50 (Influenza B virus [10]) [µM] | EC50 (Influenza B virus [11]) [µM] | EC50 (Influenza A virus [4]; mdck) [µM] | EC50 (Influenza A virus [6]; mdck) [µM] |
| --- | --- | --- | --- | --- | --- | --- | --- | --- | --- | --- | --- | --- | --- | --- |
| CCCSC1=C(SCCC)C(=O)N([C@H]2C(=O)N[C@@H]3Cc4ccc(c(Cl)c4)Oc4cc5cc(c4O)Oc4ccc(cc4Cl)[C@@H](O[C@@H]4O[C@H](CO)[C@@H](O)[C@H](O)[C@H]4NC(C)=O)[C@H]4NC(=O)[C@H](NC(O)[C@@H]5NC(=O)[C@@H](NC3=O)c3cc(O)cc(c3)Oc3cc2ccc3O)c2ccc(O)c(c2)-c2c(O)cc(O)cc2[C@H](C(=O)O)NC4=O)C1=O (stereo not given in full) | 20 | 7.2 | 18 | 2 | > 100 | > 100 | > 100 | > 100 | 1.8 | > 100 |  |  |  |  |
| CC(=O)N[C@H]1[C@H]([C@H](O)[C@H](O)CO)OC(C(=O)O)=C[C@@H]1N=C(N)N [ZANAMIVIR] | > 100 | 0.0062 | > 100 | 30 | 0.041 | 0.0079 | 0.19 | 20 | 1.9 | 3.2 |  |  |  |  |
| CCCCCCCCSC1=C(SCCCCCCCC)C(=O)N([C@H]2C(=O)N[C@@H]3Cc4ccc(c(Cl)c4)Oc4cc5cc(c4O)Oc4ccc(cc4Cl)[C@@H](O[C@@H]4O[C@H](CO)[C@@H](O)[C@H](O)[C@H]4NC(C)=O)[C@H]4NC(=O)[C@H](NC(O)[C@@H]5NC(=O)[C@@H](NC3=O)c3cc(O)cc(c3)Oc3cc2ccc3O)c2ccc(O)c(c2)-c2c(O)cc(O)cc2[C@H](C(=O)O)NC4=O)C1=O (stereo not given in full) | 20 |  | 11 | 1.9 | > 100 |  | > 100 | > 100 | 2.1 | > 100 | > 100 | > 100 |  |  |
| CCCSC1=C(SCCC)C(=O)N(CCOCCOCCOCCOCc2cn(C3C(=O)N[C@@H]4Cc5ccc(c(Cl)c5)Oc5cc6cc(c5O)Oc5ccc(cc5Cl)[C@@H](O[C@@H]5O[C@H](CO)[C@@H](O)[C@H](O)[C@H]5NC(C)=O)[C@H]5NC(=O)[C@H](NC(O)[C@@H]6NC(=O)[C@@H](NC4=O)c4cc(O)cc(c4)Oc4cc3ccc4O)c3ccc(O)c(c3)-c3c(O)cc(O)cc3[C@H](C(=O)O)NC5=O)nn2)C1=O (stereo not given in full) | 20 |  | 38 | 7.8 | > 100 |  | > 100 | 6.2 | > 100 | ≤ 7.8 | > 100 | > 100 |  |  |
| NC12CC3CC(CC(C3)C1)C2 [AMANTADINE] | > 500 | > 500 | > 500 |  | > 500 | > 500 | > 500 | 11 |  | 1.9 |  |  |  |  |
| CCCCCCCCCCCCSC1=C(SCCC)C(=O)N([C@H]2C(=O)N[C@@H]3Cc4ccc(c(Cl)c4)Oc4cc5cc(c4O)Oc4ccc(cc4Cl)[C@@H](O[C@@H]4O[C@H](CO)[C@@H](O)[C@H](O)[C@H]4NC(C)=O)[C@H]4NC(=O)[C@H](NC(O)[C@@H]5NC(=O)[C@@H](NC3=O)c3cc(O)cc(c3)Oc3cc2ccc3O)c2ccc(O)c(c2)-c2c(O)cc(O)cc2[C@H](C(=O)O)NC4=O)C1=O (stereo not given in full) | ≥ 20 | 7.3 | 29 | 8.2 | > 100 | 8.9 | 10 | 7.3 | 5.1 | 6.8 |  |  |  |  |
| CCCCCCCCCCCCSC1=C(SCCCCCCCCCCCC)C(=O)N([C@H]2C(=O)N[C@@H]3Cc4ccc(c(Cl)c4)Oc4cc5cc(c4O)Oc4ccc(cc4Cl)[C@@H](O[C@@H]4O[C@H](CO)[C@@H](O)[C@H](O)[C@H]4NC(C)=O)[C@H]4NC(=O)[C@H](NC(O)[C@@H]5NC(=O)[C@@H](NC3=O)c3cc(O)cc(c3)Oc3cc2ccc3O)c2ccc(O)c(c2)-c2c(O)cc(O)cc2[C@H](C(=O)O)NC4=O)C1=O (stereo not given in full) | ≤ 4 | > 100 | ≤ 1.1 | > 100 | > 100 | > 100 | > 100 | > 100 | > 100 | > 100 |  |  |  |  |
| CC(=O)N[C@H]1[C@H](O[C@@H]2c3ccc(c(Cl)c3)Oc3cc4cc(c3O)Oc3ccc(cc3Cl)C[C@H]3NC(=O)C(n5cc(COCCOCCOCCOCCN6C(=O)C(SCCOCCOCCOCCO)=C(SCCOCCOCCOCCO)C6=O)nn5)c5ccc(O)c(c5)Oc5cc(O)cc(c5)[C@H](NC3=O)C(=O)N[C@H]4C(O)N[C@H]3C(=O)N[C@H]2C(=O)N[C@@H](C(=O)O)c2cc(O)cc(O)c2-c2cc3ccc2O)O[C@H](CO)[C@@H](O)[C@@H]1O (stereo not given in full) | > 100 | 42 | ≥ 32 | > 100 | > 100 | > 100 | > 100 | > 100 | > 100 | 23 |  |  |  |  |
| NC(=O)c1ncn([C@@H]2O[C@H](CO)[C@@H](O)[C@H]2O)n1 [RIBAVIRIN] | > 100 |  |  |  |  |  |  | 13 |  | 5.9 |  |  | 8.4 | 9.1 |
| CCCSC1=C(SCCC)C(=O)N(Cc2cn(C3C(=O)N[C@@H]4Cc5ccc(c(Cl)c5)Oc5cc6cc(c5O)Oc5ccc(cc5Cl)[C@@H](O[C@@H]5O[C@H](CO)[C@@H](O)[C@H](O)[C@H]5NC(C)=O)[C@H]5NC(=O)[C@H](NC(O)[C@@H]6NC(=O)[C@@H](NC4=O)c4cc(O)cc(c4)Oc4cc3ccc4O)c3ccc(O)c(c3)-c3c(O)cc(O)cc3[C@H](C(=O)O)NC5=O)nn2)C1=O (stereo not given in full) | 20 |  | 22 | > 100 | > 100 |  | > 100 | > 100 | > 100 | > 100 | > 100 | > 100 |  |  |
| CCCCCCCCSC1=C(SCCCCCCCC)C(=O)N(CCOCCOCCOCCOCc2cn(C3C(=O)N[C@@H]4Cc5ccc(c(Cl)c5)Oc5cc6cc(c5O)Oc5ccc(cc5Cl)[C@@H](O[C@@H]5O[C@H](CO)[C@@H](O)[C@H](O)[C@H]5NC(C)=O)[C@H]5NC(=O)[C@H](NC(O)[C@@H]6NC(=O)[C@@H](NC4=O)c4cc(O)cc(c4)Oc4cc3ccc4O)c3ccc(O)c(c3)-c3c(O)cc(O)cc3[C@H](C(=O)O)NC5=O)nn2)C1=O (stereo not given in full) | ≥ 4 |  | 19 | ≤ 0.8 | 1.3 |  | 2 | 0.92 | ≤ 1.4 | ≤ 0.8 | > 20 | > 20 |  |  |
| CCCCCCCCCCCCSC1=C(SCCCCCCCCCCCC)C(=O)N(Cc2cn(C3C(=O)N[C@@H]4Cc5ccc(c(Cl)c5)Oc5cc6cc(c5O)Oc5ccc(cc5Cl)[C@@H](O[C@@H]5O[C@H](CO)[C@@H](O)[C@H](O)[C@H]5NC(C)=O)[C@H]5NC(=O)[C@H](NC(O)[C@@H]6NC(=O)[C@@H](NC4=O)c4cc(O)cc(c4)Oc4cc3ccc4O)c3ccc(O)c(c3)-c3c(O)cc(O)cc3[C@H](C(=O)O)NC5=O)nn2)C1=O (stereo not given in full) | 100 |  | 75 | > 100 | > 100 |  | > 100 | > 100 | > 100 | > 100 | > 100 | > 100 |  |  |
| CC(N)C12CC3CC(CC(C3)C1)C2 (stereo not given) [RIMANTADINE] | > 500 | > 500 | > 500 |  | > 500 | > 500 | > 500 | 0.2 |  |  |  |  |  |  |
| CCCCCCCCCCCCSC1=C(SCCCCCCCCCCCC)C(=O)N(CCOCCOCCOCCOCc2cn(C3C(=O)N[C@@H]4Cc5ccc(c(Cl)c5)Oc5cc6cc(c5O)Oc5ccc(cc5Cl)[C@@H](O[C@@H]5O[C@H](CO)[C@@H](O)[C@H](O)[C@H]5NC(C)=O)[C@H]5NC(=O)[C@H](NC(O)[C@@H]6NC(=O)[C@@H](NC4=O)c4cc(O)cc(c4)Oc4cc3ccc4O)c3ccc(O)c(c3)-c3c(O)cc(O)cc3[C@H](C(=O)O)NC5=O)nn2)C1=O (stereo not given in full) | 20 | > 100 | 79 | 2.8 | > 100 | > 100 | 13 | > 100 | > 100 | 2.4 |  |  |  |  |
